Test results reported in ChEMBL document CHEMBL1143992, “Trypanosoma cruzi: activities of lapachol and alpha- and beta-lapachone derivatives against epimastigote and trypomastigote forms” (Bioorg Med Chem, 2008).

Tests used:
Trypanosoma cruzi [1] = assay: Antitrypanosomal activity against Trypanosoma cruzi MF assessed as trypomastigote viability at >100 uM by MTT assay relative to control
Trypanosoma cruzi [2] = assay: Effect on oxygen redox cycling in Trypanosoma cruzi Tulahuen assessed as oxygen consumption per mg of protein relative to control; assay type: functional; set-up: concentration or dose not given beside the values
How it was run: (§1)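 Tulahuen epimastigotes were harvested on day 4 or 5 (500g, 10 min), washed and resuspended in 0.05 M sodium phosphate buffer pH 7.4 (0.107 M NaCl, 0.05 M KH2PO4). Respiration was measured polarographically with a Clark electrode as nanoatoms-gram O/min/mg protein, as % of control. Redox cycling was measured with 20 mM KCN, as % of KCN control. Values are means of three experiments.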

Trypanosoma cruzi [3] = assay: Growth inhibition of Trypanosoma cruzi Tulahuen epimastigotes assessed as drug level causing decrease in growth constant; assay type: functional, organism-based
How it was run: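 Tulahuen epimastigotes were seeded at 3 × 10^6/mL in Diamond's medium with 4 µM hemin, 5% FBS and penicillin/streptomycin at 28 °C. Drugs were added in DMSO (1% final) at several concentrations, in triplicate. Growth was followed daily for 10 days by nephelometry and fitted to first-order kinetics to give the growth constant k. ICk50 is the concentration lowering k by 50%.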

Trypanosoma cruzi [4] = assay: Effect on oxygen uptake per mg of protein in Trypanosoma cruzi Tulahuen epimastigotes relative to control; assay type: functional; set-up: concentration or dose not given beside the values
How it was run: as §1

Trypanosoma cruzi [5] = assay: Antitrypanosomal activity against Trypanosoma cruzi MF assessed as trypomastigote viability at 1.93 uM by MTT assay relative to control
Trypanosoma cruzi [6] = assay: Antitrypanosomal activity against Trypanosoma cruzi MF assessed as trypomastigote viability at 20.1 uM by MTT assay relative to control
Trypanosoma cruzi [7] = assay: Antitrypanosomal activity against Trypanosoma cruzi MF assessed as trypomastigote viability at 38.1 uM by MTT assay relative to control
Trypanosoma cruzi [8] = assay: Antitrypanosomal activity against Trypanosoma cruzi MF assessed as viability at 3.75 uM by MTT assay relative to control
Trypanosoma cruzi [9] = assay: Antitrypanosomal activity against Trypanosoma cruzi MF assessed as trypomastigote viability at 24.5 uM by MTT assay relative to control
Trypanosoma cruzi [10] = assay: Antitrypanosomal activity against Trypanosoma cruzi MF assessed as trypomastigote viability at 22.2 uM by MTT assay relative to control
Trypanosoma cruzi [11] = assay: Antitrypanosomal activity against Trypanosoma cruzi MF assessed as trypomastigote viability at 0.19 uM by MTT assay relative to control
Trypanosoma cruzi [12] = assay: Antitrypanosomal activity against Trypanosoma cruzi MF assessed as trypomastigote viability at 31.3 uM by MTT assay relative to control
Trypanosoma cruzi [13] = assay: Antitrypanosomal activity against Trypanosoma cruzi MF assessed as trypomastigote viability at 24.7 uM by MTT assay relative to control

IC50 (Trypanosoma cruzi [3])	Structure (SMILES)	Activity (Trypanosoma cruzi [2])	Activity (Trypanosoma cruzi [4])	also measured
> 100 µM	CC(C)(O)CCC1=C(O)C(=O)c2ccccc2C1=O	109%	125%	Activity (Trypanosoma cruzi [1]): 112.6%
35.2 µM	CC(=O)CCC1=C(O)C(=O)c2ccccc2C1=O	100%	100.6%	–
1.93 µM	CC1CCC2=C(O1)c1ccccc1C(=O)C2=O (stereo not given)	100%	100.6%	Activity (Trypanosoma cruzi [5]): 40.3%
20.1 µM	CC1(C)C=CC2=C(O1)C(=O)c1ncccc1C2=O	254%	243.3%	Activity (Trypanosoma cruzi [6]): 44.8%
38.1 µM	COc1cccc2c1C(=O)C1=C(C=CC(C)(C)O1)C2=O	100%	100.2%	Activity (Trypanosoma cruzi [7]): 26.7%
3.75 µM	CC1(C)OC2=C(CC1O)C(=O)C(=O)c1ccccc12 (stereo not given)	100%	96.8%	Activity (Trypanosoma cruzi [8]): 30.4%
26.2 µM	CC1CC(c2ccccc2)C2=C(O1)C(=O)c1ccccc1C2=O (stereo not given)	96%	95.4%	–
24.5 µM	CC1CCC2=C(O1)C(=O)c1ccccc1C2=O (stereo not given)	173%	138.8%	Activity (Trypanosoma cruzi [9]): 15.6%
22.2 µM	CC(=O)OC1CC(C)(C)OC2=C1C(=O)c1ccccc1C2=O (stereo not given)	168%	135.5%	Activity (Trypanosoma cruzi [10]): 32.9%
36.3 µM	CC(=O)CC1CCC2=C(O1)C(=O)c1ccccc1C2=O (stereo not given)	168%	142.5%	–
0.19 µM	CC1(C)CC(O)C2=C(O1)C(=O)c1ncccc1C2=O (stereo not given)	55%	33.2%	Activity (Trypanosoma cruzi [11]): 8.8%
20.6 µM	O=C(Cn1ccnc1[N+](=O)[O-])NCc1ccccc1 [BENZNIDAZOLE]	82%	57.8%	–
24.7 µM	CC1(C)CCC2=C(O1)c1ccccc1C(=O)C2=O [LAPACHONE]	100%	107.5%	Activity (Trypanosoma cruzi [13]): 2.9%
9.5 µM	CC1CS(=O)(=O)CCN1/N=C/c1ccc([N+](=O)[O-])o1 (stereo not given) [NIFURTIMOX]	113%	120.4%	–

Structure (SMILES)	IC50 (Trypanosoma cruzi [3])	Activity (Trypanosoma cruzi [2])	Activity (Trypanosoma cruzi [4])	also measured
CC(C)=CCC1=C(O)C(=O)c2ccccc2C1=O [LAPACHOL]	31.3 µM	82%	51.8%	Activity (Trypanosoma cruzi [12]): 41.7%
